Bioassay records from PubChem.
Rows were chosen to be rich in hits. Some 2.6% of all compounds tested hit in one or more screens of this group.
GSTO1 counter: GSTO1 inhibition, counter-screen for RBBP9 inhibitors; P78417; recombinant GSTO1, activity-based probe fluorescence polarization; inhibition, % at 5.96 µM; 300,000 tested, 1.1% active; AID 1974;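 active = inhibition above the campaign mean inhibition plus 3 SD, cut at about 35% in these data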
Target sequence (P78417 whole entry, looked up): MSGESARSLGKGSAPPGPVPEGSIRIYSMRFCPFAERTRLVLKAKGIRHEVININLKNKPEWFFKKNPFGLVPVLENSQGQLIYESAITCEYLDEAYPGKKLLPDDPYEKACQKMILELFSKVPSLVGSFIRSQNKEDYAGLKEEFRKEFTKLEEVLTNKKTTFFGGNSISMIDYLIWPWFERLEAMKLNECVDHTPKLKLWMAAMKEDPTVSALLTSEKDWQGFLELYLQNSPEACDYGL
PAD4 FP inh: blocks human protein arginine deiminase 4; Q9UM07; recombinant PAD4, RCA probe fluorescence polarization; inhibition, % at 6.36 µM; 330,000 tested, 0.41% active; AID 485272;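 active = percent inhibition above a cutoff equal to the mean of all tested compounds plus 3 SD, cut at about 15% in these data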
PRMT1 inh: PRMT1 (human) inhibition, primary screen; Q99873; recombinant PRMT1, activity-based probe fluorescence polarization; inhibition, % at 2.79 µM; 370,000 tested, 1.3% active; AID 652257;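 active = inhibition above about 21% made by adding two undisclosed values, limit read from the data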
Target sequence (Q99873 whole entry, looked up): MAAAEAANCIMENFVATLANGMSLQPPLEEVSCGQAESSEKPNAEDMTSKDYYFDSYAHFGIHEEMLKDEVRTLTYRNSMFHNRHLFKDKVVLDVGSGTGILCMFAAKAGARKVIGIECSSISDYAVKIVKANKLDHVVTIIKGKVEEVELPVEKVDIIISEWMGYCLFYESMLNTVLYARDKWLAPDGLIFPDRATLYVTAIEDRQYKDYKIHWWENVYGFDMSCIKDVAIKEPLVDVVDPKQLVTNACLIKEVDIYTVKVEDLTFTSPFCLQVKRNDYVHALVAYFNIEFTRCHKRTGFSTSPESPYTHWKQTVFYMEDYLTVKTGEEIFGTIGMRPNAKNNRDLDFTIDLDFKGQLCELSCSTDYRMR
Apaf1 inhib: inhibitors of human Apaf-1 apoptosome. O14727. reconstituted apoptosome caspase-3 activity, DEVD-Rh110 fluorescence. inhibition, % at 20 µM. 330,000 tested, 0.71% active. AID 489030; active = inhibition of at least 40% at 20 µM
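System: reconstituted apoptosome with Apaf-1, cytochrome c, caspase-9, procaspase-3, dATP; Signal: Rh110 fluorescence intensity; Schedule: 30 min compound preincubation, 50 min activation, room temperature; Reagent: cytochrome c trigger plus (Z-DEVD)2-Rh110 caspase-3 substrate.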
TDP2 inh: TDP2 (human) inhibition, absorbance primary screen | recombinant TDP2, T5PNP hydrolysis, p-nitrophenol absorbance 415 nm | inhibition, % at 12.8 µM | O95551 | 370,000 tested, 0.34% active;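 active = inhibition above the mean of all tested compounds plus 3 SD, set per campaign, cut at about 25% in these data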
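test system = human TDP2 enzyme | input = TDP2 enzyme at 120 nM final | medium = 50 mM Tris-HCl pH 7.5 with Mg2+, KCl, DTT, BSA | also added = T5PNP substrate, 5 mM | times = 2 h at 37 °C | technique = epi absorbance | benchmarks = high control without enzyme, low control DMSO plus TDP2 | replication = each compound tested once, singlicate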
Apaf-1 inh conf2: confirmation of Apaf-1 inhibitors; 1,800 tested, 25% active; inhibition, % at 20 µM; reconstituted apoptosome, caspase-3 DEVD-Rh110 fluorescence; shares compounds with Apaf1 inhib;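 active = mean inhibition of at least 40% at 20 µM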
Rh110 quench: counter-screen for Apaf-1 inhibitors: fluorescence interference; shares compounds with Apaf1 inhib; Rh110 fluorescence interference, quenched caspase reaction; activation (fluorescence interference), % at 20 µM; 1,800 tested, under 10 active; AID 504615;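 active = signal rise of 40% or more at 20 µM, treated as a fluorescence artifact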
Fluor interf inh: Apaf-1 inhibitor counter-screen fluorescence artifact. shares compounds with Apaf1 inhib. fluorescence interference counterscreen, Apaf-1 assay format. IC50, µM. 460 tested, under 10 active; call rule not given here
Numbers stand for hits; – = inactive; · = no result shown.

SMILES	GSTO1 counter	PAD4 FP inh	PRMT1 inh	Apaf1 inhib	TDP2 inh	Apaf-1 inh conf2	Rh110 quench	others
C#CCOCCOCCOCCNc1nc(N2CCN(C(=O)CCCCCCCCCCNC(=O)Cn3cc(CCCCCN)nn3)CC2)nc(N2CCN(C(=O)CCCCCCCCCCNC(=O)[C@@H]([C@H](C)O)n3cc(C)nn3)CC2)n1	–	–	·	49	·	40	–	Fluor interf inh=–
O=C(COC(=O)c1ccc([N+](=O)[O-])s1)NNC(=O)c1ccccc1	·	–	·	41	·	–	–
CCn1c(=S)sc2c(=O)n(CC(=O)Nc3ccccc3OC)c(C)nc21	–	–	–	–	–	·	·
CCCCN(CC)S(=O)(=O)c1ccc(C(=O)N(CCCN(C)C)c2nc3cc(C)cc(C)c3s2)cc1	–	–	–	47	–	–	–
CCC[C@@H](CN1CCC[C@H]1CN1C(N)=NC[C@@H]1Cc1ccccc1)N1C[C@@H](Cc2ccccc2)N(CCc2ccc(Cl)c(Cl)c2)C1=N	·	–	–	78	–	–	–
Cc1ccc(N2CCN(S(=O)(=O)c3cccs3)CC2C)cc1 (stereo unspecified)	–	–	–	62.2	–	–	–
COc1ccc(CNc2ccc3cn[nH]c3c2)c(OC)c1OC	–	–	–	46	–	–	–
C#CCOCCOCCOCCNc1nc(N2CCN(C(=O)[C@H]([C@@H](C)CC)n3cc([C@@H](N)CC(C)C)nn3)CC2)nc(N2CCN(C(=O)[C@H](Cc3cc4ccccc4[nH]3)n3cc([C@@H](N)Cc4ccc(O)cc4)nn3)CC2)n1	–	–	·	56	·	–	–
CCCCCCCCN1C(=O)[C@@H](CC(=O)N2CCOCC2)C[C@@]2(C(=O)OC)C1=C[C@H](COCc1ccccc1)O[C@@H]2C	·	·	–	·	–	·	·
O=C(/C=C/c1ccc([N+](=O)[O-])cc1)c1ccco1	–	–	–	–	–	·	·
Cc1cc(N2CCN(CC(C)(C)O)C[C@H]2C)ccc1N1CCN(CC(C)(C)O)[C@@H](C)C1	·	·	–	·	–	·	·
COc1ccccc1OCCNC(=O)c1cccc(S(=O)(=O)N2CCN(Cc3ccccc3)CC2)c1	·	–	–	67	–	49	–	Fluor interf inh=–
CCOC(=O)N1CCN(c2cc(NCCC(=O)O)c3c4c(onc24)-c2ccccc2C3=O)CC1	60	–	·	75	·	54	–	Fluor interf inh=6.3
Cc1ccc(NC(=O)CN(C)C(=O)c2ccc3[nH]c4c(c3c2)CC(C)CC4)cc1 (stereo unspecified)	·	–	–	59	–	45	–	Fluor interf inh=–
Cc1ccc(C(=O)n2ccc3ccc(-c4ccc5ccn(Cc6ccc(C#N)cc6)c5c4)cc32)cc1	·	·	–	·	–	·	·
C#CCOCCOCCOCCNc1nc(N2CCN(C(=O)[C@H](CCCCN)n3cc(CN)nn3)CC2)nc(N2CCN(C(=O)[C@H](CCCCN)n3cc(CN)nn3)CC2)n1	·	–	–	44	–	–	–
Cc1ccc(-c2cc(C(=O)NN=Cc3ccc(-c4ccccc4)cc3)[nH]n2)cc1C	·	·	–	·	–	·	·
FC(F)(F)c1cc(CCN2CCNC[C@@H]2CC2CCCCC2)cc(C(F)(F)F)c1	·	–	–	79	–	41	–	Fluor interf inh=–
CC(=O)C1=C(c2ccccc2)NC(=O)NC1c1ccc2c(c1)OCO2 (stereo unspecified)	–	–	–	–	–	·	·
FC(F)(F)c1cc(CO[C@@H]2CCCN[C@@H]2c2ccccc2)cc(C(F)(F)F)c1	–	–	–	47.3	–	–	–
Cc1ccc(-n2nc(C)c(C(=O)N3CCN(C(=O)c4ccco4)CC3)c2-n2cccc2)cc1	–	–	–	–	–	·	·
CCOC(=O)N1CCN(C(=O)c2cccc(S(=O)(=O)Nc3ccc(OC)cc3)c2)CC1	–	–	–	51	–	–	–
NCCN1CCN(S(=O)(=O)c2ccc([N+](=O)[O-])cc2)C=C1c1ccc(Cl)cc1	·	–	–	43	–	–	–
CCCCC(=O)N1CCC(NS(=O)(=O)c2ccc3c(c2)CCN3C(C)=O)CC1	·	·	–	·	–	·	·
C/C(=C\C(=S)Nc1ccccc1)Nc1ccc2ccccc2c1	–	–	–	41	–	–	–
SMILES	GSTO1 counter	PAD4 FP inh	PRMT1 inh	Apaf1 inhib	TDP2 inh	Apaf-1 inh conf2	Rh110 quench	others
COc1ccccc1C1c2ccc3ccccc3c2Oc2ncn(CCCO)c(=N)c21 (stereo unspecified)	–	–	·	–	·	·	·
COC(=O)[C@H](C(C)C)N1Cc2nnn(CC3CCCCC3)c2-c2ccccc2S1(=O)=O	·	·	–	·	–	·	·
O=C(C1=C(c2ccccc2)C(=O)c2ccccc2C1=O)c1ccccc1	·	·	–	·	–	·	·
Oc1cc(NCCc2cccnc2)cc2cccnc12	·	–	–	56	–	47	–	Fluor interf inh=–
COc1ccc(C(CNC(=O)c2cccc(S(=O)(=O)N(C)c3ccccc3)c2)N2CCCC2)cc1 (stereo unspecified)	·	–	–	43	–	–	–
O=C1NC(=Nc2ccc(O)cc2)S/C1=C/c1ccco1	–	–	–	–	–	·	·
Cc1cc(C)cc(NC2=C(N)C(=O)c3ccccc3C2=O)c1	–	–	·	74	·	–	–
Cc1ccc(S(=O)(=O)N(C)C)cc1NC(=O)c1ccccc1SCC(=O)N1CCCC1	·	–	–	41	–	–	–
CCN(CC)CCOC(=O)c1ccc(N/C=C(/C#N)c2nc(-c3cccc(OC)c3)cs2)cc1	–	–	–	55	–	–	–
CCOC(=O)[C@]12CCC=C1N(Cc1ccccc1)C(=O)[C@H](CC(=O)N1CCOCC1)C2	·	·	–	·	–	·	·
COc1ccc(OC)c(NC(=O)CNC(=O)Cn2cnc3sc(C)cc3c2=O)c1	–	–	–	–	–	·	·
CC(C)CCN1C(=O)c2ccccc2C1c1nnnn1-c1ccc2c(c1)OCCO2 (stereo unspecified)	·	·	–	·	–	·	·
Cc1cc(C)c2sc(N(CCCN(C)C)C(=O)c3ccc(S(=O)(=O)N(C)Cc4ccccc4)cc3)nc2c1	–	–	–	–	–	·	·
CC(C)(C)c1ccc(C(O)CCCN2CCC(C(O)(c3ccccc3)c3ccccc3)CC2)cc1 (stereo unspecified)	–	–	–	53	–	–	–
CC(C)N(C(=O)CSc1nnc(-c2cc3ccccc3cc2O)n1Cc1ccco1)C(C)C	–	–	–	–	–	·	·
CCN(C(=S)Nc1cccnc1)c1ccccc1	–	–	–	–	–	·	·
COc1cccc(N=Cc2ccc(O)cc2O)c1	–	–	–	–	–	·	·
CCOc1ccc(-n2c(SCC(=O)Nc3ccccc3-c3ccccc3)nnc2-c2ccccc2)cc1	·	·	–	·	–	·	·
COC(=O)[C@H](NC(=O)c1cc(-c2ccccc2)sc1N)C(C)C	·	·	–	·	–	·	·
O=C(Nc1cccc(-n2cnnn2)c1)c1cnccc1Cl	–	–	–	–	–	·	·
COc1ccc(Cn2nc(-c3ccccc3)c(N3CCCCC3)cc2=O)cc1	–	–	–	46	–	–	–
CC(=O)Nc1ccc2nc3ccccc3nc2c1	–	–	–	49.8	–	–	–
C/C(=C\C(=S)Nc1ccccc1)Nc1cccc2ccccc12	–	–	–	97	–	–	–
CO[C@H]([C@H](C)/C=C/N(C)C=O)[C@@H](C)C(=O)CC[C@H](C)[C@H](O)[C@H](C)[C@H]1OC(=O)/C=C/C(C)=C/C[C@H](O)C[C@@H]2C=CC[C@@H](C[C@H](OC)C(C)(O)[C@@H](OC)C[C@@H](OC)[C@@H]1C)O2 (stereo partly specified)	·	·	–	·	–	·	·
